# Assay results published in paper PMC9231628 (Proceedings of the National Academy of Sciences of the …, 2022).
# Experiments:
# Oncopeltus Na+/K+-ATPase = assay: Na+/K+-ATPase inhibition assay, Oncopeltus neural enzyme; type: biochemical, Oncopeltus fasciatus; conditions: from Fig. 3
# How it was run: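 Neural-tissue enzyme; stocks in 20% DMSO/H₂O (5 mM, or 1 mM for one test compound). Six-point 1/10 dilution series, diluted 1:5 into Tris-buffered ATP, NaCl, KCl, MgCl₂ plus enzyme; 37 °C, 20 min, shaking. Stopped with 10% SDS; Pi by Taussky–Shorr at 700 nm. Background: 10 mM ouabain, no KCl. IC50 from four-parameter logistic mixed model; ratios use monarch enzyme or ouabain IC50s.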
# monarch butterflies = conditions: cited from earlier work
# monarch Na+/K+-ATPase = monarch Na+/K+-ATPase (Danaus plexippus, UniProt K0G7C4); conditions: monarch enzyme; cited from earlier work
# Oncopeltus fasciatus = assay: Laboratory rearing on A. syriaca seeds: sequestration of seed cardenolides; type: in vivo; conditions: bugs reared on A. syriaca seeds from Ithaca, NY
# How it was run: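 Field-collected Oncopeltus (Ithaca, NY) reared on a pooled A. syriaca seed lot for fewer than five generations. Whole adults and seeds, 50 mg ground freeze-dried each, extracted in methanol with 20 µg digitoxin internal standard. Analysed by C18 HPLC-UV (acetonitrile/water gradient, 218 nm), with cardenolides taken as peaks with a 214–222 nm maximum. Quantified by peak area against digitoxin on a dry-mass basis; HRMS for identification.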
# monarch Na+/K+-ATPase, sequence (K0G7C4 1-1009): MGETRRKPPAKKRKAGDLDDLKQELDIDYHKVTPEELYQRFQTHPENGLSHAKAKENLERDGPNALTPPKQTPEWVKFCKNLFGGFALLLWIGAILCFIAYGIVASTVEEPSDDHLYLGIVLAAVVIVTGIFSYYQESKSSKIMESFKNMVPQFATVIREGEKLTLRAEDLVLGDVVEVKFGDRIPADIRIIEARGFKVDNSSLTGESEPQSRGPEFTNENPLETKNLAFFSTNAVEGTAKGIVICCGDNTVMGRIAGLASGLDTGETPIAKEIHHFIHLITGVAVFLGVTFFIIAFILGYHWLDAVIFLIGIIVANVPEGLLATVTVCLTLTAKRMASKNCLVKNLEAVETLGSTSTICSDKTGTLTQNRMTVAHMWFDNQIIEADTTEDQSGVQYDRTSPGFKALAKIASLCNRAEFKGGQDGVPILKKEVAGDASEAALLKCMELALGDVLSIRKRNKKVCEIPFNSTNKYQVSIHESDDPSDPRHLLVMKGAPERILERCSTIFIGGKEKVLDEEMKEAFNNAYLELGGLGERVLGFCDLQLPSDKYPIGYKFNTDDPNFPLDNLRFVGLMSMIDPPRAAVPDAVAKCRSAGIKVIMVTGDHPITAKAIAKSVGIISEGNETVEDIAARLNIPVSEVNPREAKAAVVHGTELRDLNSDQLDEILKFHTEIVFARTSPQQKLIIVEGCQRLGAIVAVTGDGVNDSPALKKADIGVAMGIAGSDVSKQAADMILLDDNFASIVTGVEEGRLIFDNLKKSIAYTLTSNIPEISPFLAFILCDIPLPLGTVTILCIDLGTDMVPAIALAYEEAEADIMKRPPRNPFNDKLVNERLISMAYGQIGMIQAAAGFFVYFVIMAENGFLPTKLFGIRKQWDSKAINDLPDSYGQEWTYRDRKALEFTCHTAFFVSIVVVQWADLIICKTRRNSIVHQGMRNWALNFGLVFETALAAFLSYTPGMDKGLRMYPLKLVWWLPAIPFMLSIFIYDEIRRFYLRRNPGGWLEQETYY
molecule,measurement,setting,value
"C[C@@H]1O[C@@H](O[C@H]2C[C@@H](O)[C@]3(CO)[C@H]4[C@H](O)C[C@]5(C)[C@@H](C6=CC(=O)OC6)CC[C@]5(O)[C@@H]4CC[C@]3(O)C2)[C@H](O)[C@H](O)[C@H]1O [Ouabain, ouabain]",advantage (tolerance) of Oncopeltus enzyme over monarchs,Oncopeltus Na+/K+-ATPase,2 fold
"C[C@@H]1C[C@@]2(NCCS2)[C@]2(O)O[C@@H]3C[C@@]4(C=O)[C@@H](CC[C@@H]5[C@@H]4CC[C@]4(C)[C@@H](C6=CC(=O)OC6)CC[C@]54O)C[C@H]3O[C@@H]2O1 [Voruscharin, voruscharin]",effect on monarch growth,monarch butterflies,negatively impacts monarch growth
same,IC50,monarch Na+/K+-ATPase,2000 nM
Aspecioside A,share of the total cardenolides in bugs,Oncopeltus fasciatus,33%
